Columns and labels:
Format in all cases: functional, cell-based
CNE-2 = assay: Anticancer activity against human CNE2 cells assessed as reduction in cell viability incubated for 48 hrs MTT assay; conditions: CNE-2, 48 h
Outline: (§1)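 MTT assay on human hepatocarcinoma SMMC-7721, lung carcinoma A549 and nasopharyngeal carcinoma CNE2 cells, with matrine as comparator and cisplatin as positive control. IC50 is the concentration that lowers optical density of treated cells by 50% versus untreated cells, given as the mean ± SD of three experiments.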

A549 = assay: Anticancer activity against human A549 cells assessed as reduction in cell viability incubated for 48 hrs MTT assay; conditions: A549, 48 h; outline: as §1
SMMC-7721 = assay: Anticancer activity against human SMMC7721 cells assessed as reduction in cell viability incubated for 48 hrs MTT assay; conditions: SMMC-7721, 48 h; outline: as §1

| Structure (SMILES) | IC50 (CNE-2) | IC50 (A549) | IC50 (SMMC-7721) |
| --- | --- | --- | --- |
| COc1cc(Cn2cc(/C=C3\CC[C@@H]4[C@H]5CCCN6CCC[C@@H](CN4C3=O)[C@@H]56)c3ccccc32)cc(OC)c1OC | 20 µM | > 50 µM | 15.5 µM |
| COc1ccc(Br)c(Cn2cccc2/C=C2\CC[C@@H]3[C@H]4CCCN5CCC[C@@H](CN3C2=O)[C@@H]45)c1 | 11.6 µM | 14.5 µM | 12.2 µM |
| O=C1/C(=C/c2ccc3c(ccn3Cc3cccc(Cl)c3)c2)CC[C@@H]2[C@H]3CCCN4CCC[C@@H](CN12)[C@@H]34 | 14.6 µM | 29.9 µM | 25.8 µM |
| O=C1/C(=C/c2cccn2Cc2ccccc2)CC[C@@H]2[C@H]3CCCN4CCC[C@@H](CN12)[C@@H]34 | 45.7 µM | 42.9 µM | 38.4 µM |
| COc1cc(Cn2cccc2/C=C2\CC[C@@H]3[C@H]4CCCN5CCC[C@@H](CN3C2=O)[C@@H]45)cc(OC)c1OC | 7.83 µM | 18.9 µM | 13.3 µM |
| O=C1/C(=C/c2cn(Cc3ccc(OC(F)(F)F)cc3)c3ccc(Br)cc23)CC[C@@H]2[C@H]3CCCN4CCC[C@@H](CN12)[C@@H]34 | 6.04 µM | 9.04 µM | 11.5 µM |
| O=C1/C(=C/c2cccn2Cc2ccc3ccccc3c2)CC[C@@H]2[C@H]3CCCN4CCC[C@@H](CN12)[C@@H]34 | 14.7 µM | 23.9 µM | 20.3 µM |
| Cc1cccc(Cn2cccc2/C=C2\CC[C@@H]3[C@H]4CCCN5CCC[C@@H](CN3C2=O)[C@@H]45)c1 | 24.5 µM | 44.3 µM | 30.7 µM |
| O=C1/C(=C/c2cn(Cc3cccc(Cl)c3)c3ccc(Br)cc23)CC[C@@H]2[C@H]3CCCN4CCC[C@@H](CN12)[C@@H]34 | 8.5 µM | 16.8 µM | 9.81 µM |
| CC(C)(C)c1ccc(Cn2cc(/C=C3\CC[C@@H]4[C@H]5CCCN6CCC[C@@H](CN4C3=O)[C@@H]56)c3ccccc32)cc1 | 7.73 µM | 9.68 µM | 9.55 µM |
| CC(C)(C)c1ccc(Cn2ccc3c(/C=C4\CC[C@@H]5[C@H]6CCCN7CCC[C@@H](CN5C4=O)[C@@H]67)cccc32)cc1 | 9.75 µM | 15.5 µM | 13.8 µM |
| O=C1/C(=C/c2cccn2Cc2ccc(OC(F)(F)F)cc2)CC[C@@H]2[C@H]3CCCN4CCC[C@@H](CN12)[C@@H]34 | 23.9 µM | 47.1 µM | 36.6 µM |
| Cc1ccc2c(c1)c(/C=C1\CC[C@@H]3[C@H]4CCCN5CCC[C@@H](CN3C1=O)[C@@H]45)cn2Cc1ccc2ccccc2c1 | 3.53 µM | 5.04 µM | 3.26 µM |
| O=C1/C(=C/c2cccn2Cc2ccccc2Br)CC[C@@H]2[C@H]3CCCN4CCC[C@@H](CN12)[C@@H]34 | 17.3 µM | 12 µM | 15.1 µM |
| O=C1/C(=C/c2ccc3c(ccn3Cc3ccc4ccccc4c3)c2)CC[C@@H]2[C@H]3CCCN4CCC[C@@H](CN12)[C@@H]34 | 14.3 µM | 30.2 µM | 27 µM |
| O=C1/C(=C/c2cn(Cc3ccccc3)c3ccccc23)CC[C@@H]2[C@H]3CCCN4CCC[C@@H](CN12)[C@@H]34 | 10.8 µM | 13.9 µM | 11.9 µM |
| O=C1/C(=C/c2cccn2Cc2ccc(Cl)cc2)CC[C@@H]2[C@H]3CCCN4CCC[C@@H](CN12)[C@@H]34 | 15.2 µM | 21.6 µM | 21.6 µM |
| Cc1ccc2c(c1)c(/C=C1\CC[C@@H]3[C@H]4CCCN5CCC[C@@H](CN3C1=O)[C@@H]45)cn2Cc1cccc(Cl)c1 | 11.8 µM | 9.13 µM | 8.35 µM |
| COc1cccc(Cn2cc(/C=C3\CC[C@@H]4[C@H]5CCCN6CCC[C@@H](CN4C3=O)[C@@H]56)c3ccccc32)c1 | 9.31 µM | 15.3 µM | 13.7 µM |
| O=C1/C(=C/c2cn(Cc3ccc(OC(F)(F)F)cc3)c3ccc(Cl)cc23)CC[C@@H]2[C@H]3CCCN4CCC[C@@H](CN12)[C@@H]34 | 3.52 µM | 5.24 µM | 9.73 µM |
| COc1ccc(Cn2ccc3c(/C=C4\CC[C@@H]5[C@H]6CCCN7CCC[C@@H](CN5C4=O)[C@@H]67)cccc32)cc1 | 15.5 µM | 28.4 µM | 28.2 µM |
| O=C1CCC[C@@H]2[C@H]3CCCN4CCC[C@@H](CN12)[C@@H]34 [MATRINE] | 5280 µM | 5720 µM | 6590 µM |

— ChEMBL document CHEMBL4184236, “Design, synthesis and biological evaluation of matrine derivatives as potential anticancer agents” (Bioorg Med Chem Lett, 2018)
